Experimental findings from ChEMBL document CHEMBL3526053, “Species-dependent uptake of glycylsarcosine but not oseltamivir in Pichia pastoris expressing the rat, mouse, and human intestinal peptide transporter PEPT1” (Drug Metab Dispos, 2012) are described below.

Assay type in all cases: ADME
Data set [1] concerns the target T1, Solute carrier family 15 member 1 (Rattus norvegicus, UniProt P51574).
T1 sequence (P51574 whole entry): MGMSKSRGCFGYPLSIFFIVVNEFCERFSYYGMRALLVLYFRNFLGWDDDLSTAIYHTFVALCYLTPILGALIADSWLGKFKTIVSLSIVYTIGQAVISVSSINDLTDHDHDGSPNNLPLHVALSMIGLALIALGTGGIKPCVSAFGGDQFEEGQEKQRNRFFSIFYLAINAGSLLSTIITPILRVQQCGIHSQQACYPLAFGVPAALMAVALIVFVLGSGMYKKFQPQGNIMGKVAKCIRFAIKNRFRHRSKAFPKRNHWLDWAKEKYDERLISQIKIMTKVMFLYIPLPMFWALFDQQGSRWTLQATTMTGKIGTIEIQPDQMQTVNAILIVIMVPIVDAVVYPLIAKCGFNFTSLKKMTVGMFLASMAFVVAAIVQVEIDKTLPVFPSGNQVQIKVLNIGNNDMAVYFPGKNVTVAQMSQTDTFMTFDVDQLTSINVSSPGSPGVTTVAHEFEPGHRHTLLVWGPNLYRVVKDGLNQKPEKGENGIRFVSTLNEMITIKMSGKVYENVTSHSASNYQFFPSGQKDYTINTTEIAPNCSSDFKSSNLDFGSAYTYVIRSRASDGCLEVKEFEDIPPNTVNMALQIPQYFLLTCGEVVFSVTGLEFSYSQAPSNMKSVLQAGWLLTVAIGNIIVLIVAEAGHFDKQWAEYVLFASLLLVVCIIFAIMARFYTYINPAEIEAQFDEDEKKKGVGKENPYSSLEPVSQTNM
Kind of data set: Drug uptake in Pichia pastoris GS115 expressing rat recombinant PEPT1 at 5 uM after 30s by dual-channel liquid scintillation counting analysis in presence of cephapirin relative to control. The note with it: 0.5 min. Summed up:
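Rat PEPT1 (pPIC3.5K-rPept1) in GS115 His+Mut+ transformant, methanol-induced 20-24 hr in BMMY at 30°C, washed into 100 mM potassium phosphate pH 6.5. [3H]GlySar final 5.0 µM with inhibitor at 10 mM, 30 sec at 24°C. Counts taken by liquid scintillation after 24 hr standing. Values are vector-subtracted and given as % of buffer control. Mean ± SE, n=3.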

The target of data set [2] is T2, Solute carrier family 15 member 1 (Mus musculus, UniProt Q9JIP7).
T2 sequence (Q9JIP7 whole entry): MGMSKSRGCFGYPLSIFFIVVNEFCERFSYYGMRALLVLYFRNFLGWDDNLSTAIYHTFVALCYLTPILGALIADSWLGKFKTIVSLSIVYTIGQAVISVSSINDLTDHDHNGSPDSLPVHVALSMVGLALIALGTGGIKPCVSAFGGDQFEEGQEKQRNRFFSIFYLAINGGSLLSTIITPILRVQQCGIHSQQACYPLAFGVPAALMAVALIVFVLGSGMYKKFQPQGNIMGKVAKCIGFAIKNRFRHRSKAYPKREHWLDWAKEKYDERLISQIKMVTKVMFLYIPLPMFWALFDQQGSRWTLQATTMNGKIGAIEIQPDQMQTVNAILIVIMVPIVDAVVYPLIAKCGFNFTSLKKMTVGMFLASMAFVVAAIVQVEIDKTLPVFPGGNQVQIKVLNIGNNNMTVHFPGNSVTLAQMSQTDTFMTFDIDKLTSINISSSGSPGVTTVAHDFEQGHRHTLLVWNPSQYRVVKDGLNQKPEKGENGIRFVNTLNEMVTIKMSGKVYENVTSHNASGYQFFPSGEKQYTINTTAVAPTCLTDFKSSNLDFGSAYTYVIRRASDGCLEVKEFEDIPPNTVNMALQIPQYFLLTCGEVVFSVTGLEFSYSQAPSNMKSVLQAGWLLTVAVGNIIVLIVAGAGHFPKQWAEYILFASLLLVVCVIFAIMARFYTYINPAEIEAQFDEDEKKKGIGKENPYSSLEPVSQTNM
Kind of data set: Drug uptake in Pichia pastoris GS115 expressing mouse recombinant PEPT1 at 5 uM after 30s by dual-channel liquid scintillation counting analysis in presence of acyclovir relative to control. The note with it: 0.5 min. Summed up:
(§1)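 [3H]GlySar 5.0 µM final, 30-s uptake at 24°C in 100 mM potassium phosphate pH 6.5, with or without a potential inhibitor at 10 mM. Cells are methanol-induced transformants. Values are vector-subtracted and expressed as percent of buffer control. Mean ± SE (n=3). ANOVA with Dunnett's test.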

In data set [3] the target is T3, Solute carrier family 15 member 1 (Homo sapiens, UniProt P46059).
T3 sequence (P46059 whole entry): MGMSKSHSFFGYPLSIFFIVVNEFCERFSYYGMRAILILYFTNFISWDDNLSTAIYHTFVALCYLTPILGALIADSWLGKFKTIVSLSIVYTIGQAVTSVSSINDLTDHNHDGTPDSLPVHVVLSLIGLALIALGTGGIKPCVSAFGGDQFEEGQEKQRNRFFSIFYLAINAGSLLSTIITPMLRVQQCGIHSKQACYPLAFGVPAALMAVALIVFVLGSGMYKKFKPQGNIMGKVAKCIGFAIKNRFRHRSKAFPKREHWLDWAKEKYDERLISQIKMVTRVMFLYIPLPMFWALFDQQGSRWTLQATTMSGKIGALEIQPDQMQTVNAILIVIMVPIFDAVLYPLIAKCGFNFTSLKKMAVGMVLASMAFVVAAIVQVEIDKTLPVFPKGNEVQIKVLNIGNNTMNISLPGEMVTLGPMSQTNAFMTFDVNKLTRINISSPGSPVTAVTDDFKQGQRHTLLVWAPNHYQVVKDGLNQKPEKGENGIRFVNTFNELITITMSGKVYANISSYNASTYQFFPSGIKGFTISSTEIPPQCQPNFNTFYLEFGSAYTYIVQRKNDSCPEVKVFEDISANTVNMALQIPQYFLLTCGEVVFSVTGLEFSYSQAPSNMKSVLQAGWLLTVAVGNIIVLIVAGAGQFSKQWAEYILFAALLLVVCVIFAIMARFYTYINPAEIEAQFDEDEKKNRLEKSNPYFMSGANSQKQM
Kind of data set: Drug uptake in Pichia pastoris GS115 expressing human recombinant PEPT1 at 5 uM after 30s by dual-channel liquid scintillation counting analysis in presence of valacyclovir relative to control. The note with it: 0.5 min. Summed up: as §1

Data set [4] addresses T1, Solute carrier family 15 member 1. Nature of the data set: Drug uptake in Pichia pastoris GS115 expressing rat recombinant PEPT1 at 5 uM after 30s by dual-channel liquid scintillation counting analysis in presence of SITS relative to control. The note with it: in vivo, 0.5 min. Summed up:
as §1

Data set [5] addresses T2, Solute carrier family 15 member 1. Kind of data set: Drug uptake in Pichia pastoris GS115 expressing mouse recombinant PEPT1 at 5 uM after 30s by dual-channel liquid scintillation counting analysis in presence of elacridar relative to control. Particulars: 0.5 min. Summed up:
as §1

The target in data set [6] is T3, Solute carrier family 15 member 1. Kind of data set: Drug uptake in Pichia pastoris GS115 expressing human recombinant PEPT1 at 5 uM after 30s by dual-channel liquid scintillation counting analysis in presence of glycine relative to control. Particulars: 0.5 min. Summed up:
as §1

Regarding `[3H]C(C(=O)O)N(C)C(=O)CN` (stereo unspecified), the Drug uptake in data set [1] is 122%; in data set [2], 99.8%; in data set [3], 3.5%; in data set [4] it was 107%; in data set [5], 89.3%; in data set [6] it was 130%.
